# Screening results (PubChem)
# RanGTP-Impb inh = disruptors of Ran-importin-beta complex formation – biochemical, FRET, CFP-Ran, YFP-importin-beta, homogeneous, primary screen; cell-free CFP-Ran/YFP-importin-beta FRET ratio; inhibition, % (test concentration not listed); 300,000 tested, 1.1% active; AID 2216;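 active = more than half of the replicate wells show a fall in the fluorescence ratio signal beyond about 16%, limit read from the data, passing the limit was not always enough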
# Runt-CBFb FRET = inhibitors of human RUNX1 Runt domain binding to CBFb; Q01196+Q13951; Cerulean-Runt/Venus-CBFb FRET ratio 530/480, 1 h; inhibition, % at 20 µM; 220,000 tested, 0.46% active; AID 1496;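 active = inhibition over about 50% at 20 µM in the single-dose screen, limit read from the data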
# Target sequence (Q01196 whole entry, looked up, the tested form may be a part): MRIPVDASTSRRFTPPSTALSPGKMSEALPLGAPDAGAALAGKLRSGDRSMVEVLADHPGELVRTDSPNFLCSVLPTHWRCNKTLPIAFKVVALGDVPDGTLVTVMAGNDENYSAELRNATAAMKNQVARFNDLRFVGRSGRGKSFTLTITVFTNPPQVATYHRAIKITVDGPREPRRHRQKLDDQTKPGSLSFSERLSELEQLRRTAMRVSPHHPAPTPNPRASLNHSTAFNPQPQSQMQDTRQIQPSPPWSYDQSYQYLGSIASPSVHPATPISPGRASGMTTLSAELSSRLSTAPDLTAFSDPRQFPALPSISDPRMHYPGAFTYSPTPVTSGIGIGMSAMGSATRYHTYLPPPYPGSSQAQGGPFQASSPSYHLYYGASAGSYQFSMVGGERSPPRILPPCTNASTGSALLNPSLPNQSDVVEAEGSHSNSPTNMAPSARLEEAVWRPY
# Target sequence (Q13951 whole entry, looked up, the tested form may be a part): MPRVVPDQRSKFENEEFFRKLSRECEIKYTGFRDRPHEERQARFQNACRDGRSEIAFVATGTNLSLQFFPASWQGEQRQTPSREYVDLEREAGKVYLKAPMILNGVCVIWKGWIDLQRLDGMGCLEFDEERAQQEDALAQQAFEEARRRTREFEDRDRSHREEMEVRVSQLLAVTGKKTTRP
#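 Measured by: fluorescence energy transfer, 422 nm excitation, 530/480 nm emission; Assay system: Cerulean-Runt domain; Medium: Tris pH 7.5 buffer with BSA; Measure: loss of energy transfer signal; Controls: 5 µM unlabeled CBFb as full-inhibition high control; Incubation: protein complex preformed 1 h, compound exposure 1 h, room temperature, dark.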
# TbHK1 inh = T. brucei hexokinase 1 inhibition. recombinant TbHK1, G6PDH-coupled NADH A340. 220,000 tested, 0.11% active. AID 1430. inhibition, % at 10 µM;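 active = inhibition of 50% or more in the single-dose primary screen; inactive = inhibition below 50%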
# Runt-SMMHC FRET = Runt domain-CBFb-SMMHC interaction inhibition. inhibition, % at 20 µM. 220,000 tested, 0.74% active. Cerulean-Runt/Venus-CBFb-SMMHC FRET ratio 530/480, 1 h;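 active = mean inhibition across duplicate retests at 20 µM reaching about 50%, limit read from the data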;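 also: inhibitors lower the FRET ratio by blocking Runt binding to CBFb-SMMHC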
# Hck Nef HTS = blocks Nef-activated human Hck kinase | P08631 | AID 463187 | 220,000 tested, 0.68% active | inhibition, % at 20 µM | Recombinant Hck-YEEI plus Nef, Z-Lyte FRET kinase assay;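 active = Hck-Nef kinase inhibition above about 50%, limit read from the data; inactive = inhibition below that limit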
# p97 ATPase inh = human p97 ATPase inhibition | P55072 | 220,000 tested, 0.42% active | AID 1481 | recombinant p97 ATPase, Kinase-Glo ATP luminescence, 3 h | inhibition, % at 8 µM; in the data active = inhibition above about 15%
# Hck-Nef confirm = confirmation of Hck-Nef kinase inhibitors; shares compounds with Hck Nef HTS; 1,300 tested, 28% active; calls only at 10 µM; Recombinant Hck-YEEI:Nef, Z-Lyte FRET kinase assay;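 active = average inhibition of at least 50%, with Z-scores no higher than 3 in both the phospho-tyrosine peptide and fluorescence counterscreens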
# Numbers stand for hits; – = inactive; ? = inconclusive; · = no result shown; + = active, no number. In the library only some 2.1% were active in any assay of this set; here they are far more common.
SMILES,RanGTP-Impb inh,Runt-CBFb FRET,TbHK1 inh,Runt-SMMHC FRET,Hck Nef HTS,p97 ATPase inh,Hck-Nef confirm
Cc1[nH]c(=O)c(S(=O)(=O)c2ccccc2)c(C)c1Cl,–,·,·,·,·,·,·
CN(C)CCOC(=O)CCCCCCCCC(=O)OCCN(C)C,–,–,–,–,–,–,·
Cc1ccccc1NC(=O)c1ccccn1,–,–,–,–,–,–,·
Cc1ccnc(Sc2ccc([N+](=O)[O-])cc2[N+](=O)[O-])n1,–,–,–,–,–,16,·
Nc1c2c(=O)oc(-c3ccccc3)cc2nn1-c1ccccc1,–,–,–,–,67,–,–
O=C(c1cc(Cl)ccc1O)N1CCN(S(=O)(=O)c2cccs2)CC1,–,·,·,·,·,·,·
Cc1ccc(O)c(C(=O)c2cnn(C(=O)COc3ccc(Cl)cc3)c2)c1,–,–,–,–,–,–,·
CCCn1nc(NC(C)=O)c2cc3cccc(C)c3nc21,69.4,·,·,·,·,·,·
Cc1ccc(NC(=O)C(C)N2C(=O)c3ccccc3C2=O)cc1C (configuration not stated),–,·,·,·,·,·,·
CC(=O)Nc1ccc(N=Cc2c(O)c(C(=O)Nc3ccccc3)cc3ccccc23)cc1,–,–,–,–,68.9,–,–
COc1cc(C2NC(=O)NC(C)=C2C(C)=O)cc(OC)c1OC (configuration not stated),–,–,–,–,–,–,·
COc1cccc(CCc2nnc(CCC(=O)N3CCN(Cc4ccccn4)CC3)o2)c1,–,–,–,–,–,–,·
COC(=O)C1=CN(C2CC2)C=C(C(=O)OC)C1c1ccc(C(=O)OC)cc1,52,107,–,60,–,–,·
N=c1c(S(=O)(=O)c2ccccc2)cc2c(=O)n3ccccc3nc2n1Cc1ccco1,85.1,–,–,·,–,–,·
COc1cc(/C=C2\SC(c3ccccc3)=NC2=O)cc(Cl)c1O,–,–,–,69,50,–,+
O=C(Nc1ccccc1)c1oc2ccccc2c1NC(=O)C1CC1,–,·,·,·,·,·,·
CCOC(=O)c1[nH]cnc1C(=O)Nc1cccc(Cl)c1,–,–,–,–,–,–,·
CC[C@H](C)NC(=O)CCCCCn1c(=S)[nH]c2c([nH]c3ccc(OC)cc32)c1=O,–,–,–,–,51.6,–,–
CCN(CC)c1ccc(/C=N/N2CCN(Cc3ccccc3)CC2)cc1,–,–,–,–,57,–,–
CCC(OCC(O)CN1CCN(CCN2C(=O)c3cccc4cccc(c34)C2=O)CC1)c1ccccc1 (configuration not stated),30,–,–,–,–,–,·
CC(O)CN1CCN(C(=O)CN2C(=O)NC(c3ccccc3)(c3ccccc3)C2=O)CC1 (configuration not stated),–,·,·,·,·,·,·
O=C(O)c1ccc(Nc2ncnc3ccccc23)cc1,–,·,·,·,·,·,·
Nc1cc2ccncc2c2ccccc12,–,–,–,–,52.4,–,–
Cc1cc(N)c2ccccc2n1,–,–,–,–,–,–,·
CC(C)c1cc(=O)oc2c3c4c(cc12)CCCN4CCC3,29,–,–,–,52,–,·
SMILES,RanGTP-Impb inh,Runt-CBFb FRET,TbHK1 inh,Runt-SMMHC FRET,Hck Nef HTS,p97 ATPase inh,Hck-Nef confirm
COc1ccc(-n2c(O)c(C=Nc3ccccc3)c3ccccc3c2=O)cc1,?,–,–,90,–,–,·
CC(CC(F)(F)F)N1CCC(n2nccc2NC(=O)CCCc2ccccc2)CC1 (configuration not stated),57,·,·,·,·,·,·
O=C(Nc1ccc2cn[nH]c2c1)c1c(Cl)cccc1Cl,–,–,–,–,–,–,·
Cc1ccc(-n2cccc2/C=C2\C(=N)N3N=C(c4ccco4)SC3=NC2=O)cc1,·,–,–,–,70,–,+
C=CCc1c(O)c(CC)cc2c(C)cc(=O)oc12,62.1,–,–,80.2,105.8,–,·
COc1ccc(N=C2NC(=O)/C(=C\c3ccco3)S2)cc1,–,–,–,–,61,–,–
CCOc1ccc(/C=C2\SC(=S)N(NS(=O)(=O)c3ccc(C)cc3)C2=O)cc1OC,–,–,–,–,51,–,+
CCN(CCO)c1nc(SC)nc2c1sc1nc(-c3ccco3)c3c(c12)CCC3,–,–,–,–,68,–,–
Cc1nc(C)c(CC(=O)N2CCc3c([nH]c4ccccc34)C2c2ccccn2)s1 (configuration not stated),–,–,–,–,+,–,–
O=C(NCC1CCCO1)c1ccc(OC2CCN(C(=O)C3CC3)CC2)cc1 (configuration not stated),–,–,–,–,–,–,·
Cc1ccc(C)c(NC(=O)CCN2CCN(CCO)CC2)c1,–,·,·,·,·,·,·
Cc1ccc(NC2CCCN(C(=O)CCN3CCOCC3)C2)cc1C (configuration not stated),–,·,·,·,·,·,·
CCCc1cc(NCCCN2CCOCC2)n2c(nc3ccccc32)c1C#N,–,–,–,–,101,–,·
COc1ccccc1CNC(=O)/C=C/c1ccc(Br)o1,–,–,–,–,91,–,+
CCOc1cc(/C=N/N=C2/NC(=O)C(CC(=O)O)S2)ccc1OCc1ccc(Cl)cc1Cl (configuration not stated),–,–,–,–,54,–,–
COc1ccc2cc3cc(C(=O)Nc4ccc5c(c4)OCCO5)oc3nc2c1,–,–,–,–,51.8,–,–
COc1ccc(C(=O)N=c2sc3ccccc3n2C)cc1,–,–,–,–,–,–,·
CCN(Cc1ccccc1)C(=O)Cn1cc(S(=O)(=O)NC)c(S(=O)(=O)NC)c1,–,·,·,·,·,·,·
COc1cc(C)ccc1OCc1cc(C(=O)N2CCN(C)C[C@@H]2c2ccccc2)no1,–,·,·,·,·,·,·
N=c1c(C(=O)NCc2ccc(F)cc2)cc2c(=O)n3ccccc3nc2n1CCCN1CCOCC1,·,–,–,65,69,–,·
C/C(=N\NC(=O)c1ccc(OC2OCCOC2Oc2ccc(C(=O)N/N=C(\C)c3ccncc3)cc2)cc1)c1ccncc1 (configuration not stated),–,–,–,–,61,–,–
COc1cc(Nc2ncnc(N)n2)cc(OC)c1,–,–,–,–,62,–,+
COc1ccc(-c2nnn(CC(=O)NCCc3ccc(OC)c(OC)c3)n2)cc1,–,–,–,–,97,–,–
CC(=O)COc1ccc2cc(-c3ccccc3)c(=O)oc2c1,–,·,·,·,·,·,·
O=c1[nH]c(=S)[nH]c(O)c1N=Nc1ccc(-c2ccccc2)cc1[N+](=O)[O-],–,–,–,–,68.4,–,–
FC(F)(F)c1cc(C(F)(F)F)c2ccc(N3CCOCC3)nc2n1,–,·,·,·,·,·,·
